Source: ChEMBL document CHEMBL1123980, “Serotonergic properties of spiroxatrine enantiomers” (J Med Chem, 1988)
pKi: −log10 of the molar value.

Assays:
[1] = target: D(2) dopamine receptor (Rattus norvegicus, UniProt P61169); experiment: Binding affinity against Dopamine receptor D2 of rat was determined using 2 nM of [3H]sulpiride in binding assay
Outline: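 Striatal membranes from male Sprague-Dawley rats in Tris buffer with 108 mM NaCl, 4.7 mM KCl, 1.3 mM CaCl2, pH 7.4, 4 mg wet tissue/mL. Final [3H]sulpiride 2 nM; incubated 20 min at 37 °C, then vacuum filtration. Specific binding defined with 1 µM spiperone. IC50 read graphically and converted to apparent Ki (Cheng-Prusoff).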

[2] = target: Serotonin 2 (5-HT2) receptor (Rattus norvegicus, UniProt P30994+P08909+P14842); experiment: Binding affinity towards serotonin 5-hydroxytryptamine 2 receptor of rat determined using 0.5 nM of [3H]ketanserin in binding assay; format: protein assay
Outline: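 0.5 nM [3H]ketanserin in the same buffer, no CaCl2 or pargyline; 15 min at 37 °C; filtration and scintillation counting. Nonspecific binding with 10 µM methysergide. IC50 read graphically and converted to apparent Ki (Cheng-Prusoff).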

[3] = target: 5-hydroxytryptamine receptor 1B (Rattus norvegicus, UniProt P28564); experiment: Binding affinity towards 5-hydroxytryptamine 1B receptor in rat was determined using 50 uL of [125I]ICYP in binding assay
Sequence of 5-hydroxytryptamine receptor 1B (P28564 whole entry): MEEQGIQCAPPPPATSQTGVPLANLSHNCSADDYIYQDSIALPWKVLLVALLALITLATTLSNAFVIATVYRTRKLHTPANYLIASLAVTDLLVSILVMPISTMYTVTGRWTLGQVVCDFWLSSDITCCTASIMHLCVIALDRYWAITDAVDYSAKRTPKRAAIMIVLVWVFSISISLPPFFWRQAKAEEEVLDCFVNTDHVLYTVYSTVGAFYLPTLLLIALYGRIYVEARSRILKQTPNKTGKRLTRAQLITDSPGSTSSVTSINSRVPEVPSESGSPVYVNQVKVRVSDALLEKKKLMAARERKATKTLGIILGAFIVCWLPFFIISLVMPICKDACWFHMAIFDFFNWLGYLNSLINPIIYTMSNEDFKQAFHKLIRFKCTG
Outline: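 [125I]ICYP at 150 pM final, in Tris/CaCl2/pargyline medium with 60 µM (-)-isoproterenol to block β-adrenergic sites. 15 min at 37 °C; ice-cold phosphate dilution, GF/B filtration, gamma counting. Nonspecific binding with 10 µM 5-HT.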

[4] = target: T1, Adrenergic receptor alpha-1 (Rattus norvegicus, UniProt P15823+P23944+P43140); experiment: Binding affinity against alpha-1 adrenergic receptor of rat was determined using 0.5 nM of [3H]WB-4101 in binding assay; format: protein assay
T1 sequence (P15823 whole entry): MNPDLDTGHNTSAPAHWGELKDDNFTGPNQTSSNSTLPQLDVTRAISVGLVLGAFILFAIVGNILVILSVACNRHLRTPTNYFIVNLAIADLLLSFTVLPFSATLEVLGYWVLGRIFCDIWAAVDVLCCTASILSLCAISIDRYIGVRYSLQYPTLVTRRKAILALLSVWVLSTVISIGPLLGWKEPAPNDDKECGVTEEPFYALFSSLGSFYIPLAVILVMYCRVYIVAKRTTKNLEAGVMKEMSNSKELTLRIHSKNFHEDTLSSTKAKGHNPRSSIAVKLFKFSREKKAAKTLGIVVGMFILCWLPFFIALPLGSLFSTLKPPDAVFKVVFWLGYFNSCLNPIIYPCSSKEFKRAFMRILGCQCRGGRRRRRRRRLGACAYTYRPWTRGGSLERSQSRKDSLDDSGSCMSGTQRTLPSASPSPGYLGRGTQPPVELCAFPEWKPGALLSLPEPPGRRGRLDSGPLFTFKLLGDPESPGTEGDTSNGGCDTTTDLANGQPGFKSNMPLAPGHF
T1 sequence (P23944 whole entry): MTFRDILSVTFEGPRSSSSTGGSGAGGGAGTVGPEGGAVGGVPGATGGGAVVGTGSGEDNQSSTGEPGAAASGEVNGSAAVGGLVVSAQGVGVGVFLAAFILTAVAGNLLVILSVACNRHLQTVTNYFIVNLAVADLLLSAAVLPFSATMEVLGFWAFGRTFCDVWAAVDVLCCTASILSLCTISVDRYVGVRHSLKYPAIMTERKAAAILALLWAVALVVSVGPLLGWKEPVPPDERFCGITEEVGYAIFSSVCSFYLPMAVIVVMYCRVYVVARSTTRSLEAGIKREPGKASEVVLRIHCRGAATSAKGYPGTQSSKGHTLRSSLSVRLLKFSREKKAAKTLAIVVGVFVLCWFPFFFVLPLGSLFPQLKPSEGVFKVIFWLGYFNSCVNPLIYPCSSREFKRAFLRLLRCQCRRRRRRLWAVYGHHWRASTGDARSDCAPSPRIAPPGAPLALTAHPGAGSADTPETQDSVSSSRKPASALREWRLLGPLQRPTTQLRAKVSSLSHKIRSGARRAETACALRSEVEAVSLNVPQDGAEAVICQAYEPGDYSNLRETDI
T1 sequence (P43140 whole entry): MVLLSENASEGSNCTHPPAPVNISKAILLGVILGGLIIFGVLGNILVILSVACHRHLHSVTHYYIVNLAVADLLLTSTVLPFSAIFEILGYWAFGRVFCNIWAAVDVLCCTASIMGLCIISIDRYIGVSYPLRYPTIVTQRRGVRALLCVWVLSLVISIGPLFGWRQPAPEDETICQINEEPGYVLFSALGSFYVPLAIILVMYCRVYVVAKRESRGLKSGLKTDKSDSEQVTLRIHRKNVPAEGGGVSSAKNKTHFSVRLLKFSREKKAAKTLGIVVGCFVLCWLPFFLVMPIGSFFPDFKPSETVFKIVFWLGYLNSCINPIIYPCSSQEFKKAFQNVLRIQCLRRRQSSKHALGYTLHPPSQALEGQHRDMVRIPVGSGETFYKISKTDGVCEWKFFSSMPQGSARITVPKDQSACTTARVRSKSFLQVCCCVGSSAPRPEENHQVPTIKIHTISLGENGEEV
Outline: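 Washed rat cerebral cortex membranes at 10 mg wet tissue/mL, under the 8-OH-DPAT assay conditions (Tris/CaCl2/pargyline, pH 7.4, 15 min, 37 °C, filtration). Final [3H]WB4101 0.5 nM, with 1 µM 5-HT added to mask 5-HT1A sites. Nonspecific binding with 1 µM prazosin. Apparent Ki from graphical IC50 via Cheng-Prusoff.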

[5] = target: T2, 5-hydroxytryptamine receptor 1A (Rattus norvegicus, UniProt P19327); experiment: Binding affinity against 5-hydroxytryptamine 1A receptor of rat was determined using [3H]8-OH-DPAT in binding assay
T2 sequence (P19327 whole entry): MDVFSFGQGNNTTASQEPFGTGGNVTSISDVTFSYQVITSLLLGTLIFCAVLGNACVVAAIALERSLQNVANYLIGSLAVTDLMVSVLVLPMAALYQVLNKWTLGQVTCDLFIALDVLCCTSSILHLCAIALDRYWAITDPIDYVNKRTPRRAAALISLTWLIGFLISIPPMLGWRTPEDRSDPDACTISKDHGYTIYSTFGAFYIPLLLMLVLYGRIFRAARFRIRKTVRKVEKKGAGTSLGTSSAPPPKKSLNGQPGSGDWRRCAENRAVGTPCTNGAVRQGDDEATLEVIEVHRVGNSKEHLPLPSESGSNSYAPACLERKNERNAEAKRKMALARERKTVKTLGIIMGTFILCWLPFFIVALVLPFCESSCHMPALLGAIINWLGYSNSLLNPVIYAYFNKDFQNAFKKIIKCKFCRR
Outline: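 Rat (male Sprague-Dawley) cerebral cortex membranes, washed 4 times with a 10 min 37 °C preincubation, 10 mg wet tissue/mL. 1 nM [3H]-8-OH-DPAT in 50 mM Tris, 3 mM CaCl2, pargyline, pH 7.4; 15 min, 37 °C; filtration on PEI-treated GF/B filters, scintillation counting. Nonspecific binding with 10 µM 5-HT. IC50 read graphically and converted to apparent Ki (Cheng-Prusoff).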

Sequence of D(2) dopamine receptor (P61169 whole entry): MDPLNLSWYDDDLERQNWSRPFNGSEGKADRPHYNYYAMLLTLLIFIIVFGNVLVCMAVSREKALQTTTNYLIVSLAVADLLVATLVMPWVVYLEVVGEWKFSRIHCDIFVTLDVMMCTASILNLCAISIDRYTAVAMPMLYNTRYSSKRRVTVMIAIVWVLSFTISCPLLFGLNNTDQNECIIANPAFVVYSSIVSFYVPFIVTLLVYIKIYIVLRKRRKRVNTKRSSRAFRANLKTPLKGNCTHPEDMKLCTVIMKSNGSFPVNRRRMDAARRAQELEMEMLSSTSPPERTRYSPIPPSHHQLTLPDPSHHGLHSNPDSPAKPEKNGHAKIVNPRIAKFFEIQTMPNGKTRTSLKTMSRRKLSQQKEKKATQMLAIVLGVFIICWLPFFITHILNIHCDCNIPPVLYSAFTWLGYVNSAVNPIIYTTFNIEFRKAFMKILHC

Compound	pKi [1]	Ki [2]	pKi [3]	Ki [4]	pKi [5]
O=C1NCN(c2ccccc2)C12CCN(CC1COc3ccccc3O1)CC2 (stereo in doubt; (+)) [SPIROXATRINE]	8.84	858 nM	< 5.00	1050 nM	7.68
O=C1NCN(c2ccccc2)C12CCN(CC1COc3ccccc3O1)CC2 (stereo in doubt; (-)) [SPIROXATRINE]	9.66	113 nM	< 5.00	149 nM	8.72
